This passage reports IC50 and EC50 results from ChEMBL document CHEMBL1806374, “Synthesis, characterization and cytotoxicity of some novel 1,3-disubstituted-2,3-dihydro-2-iminobenzimidazoles” (Eur J Med Chem, 2011).

The subject of test [1] is MDA-MB-231. The experiment in a line: Cytotoxicity against human MDA-MB-231 cells after 24 hrs by MTS assay. It counts as functional, cell-based. To be noted: MDA-MB-231, 24 h. A digest of the protocol:
(§1)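 Cells were seeded at 2 × 10⁴ per well. After 24 h the monolayers were washed and overlaid with medium containing compound, from a 0.5 mg/ml DMSO stock diluted 1:10 to 1:10 000. Untreated medium served as control. After 24 h, MTS was added for 2 h at 37 °C in 5% CO2, and A490 was read. Viability was expressed as % of control, averaged over three independent assays, and IC50/EC50 were taken from the plotted curves.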
(In general: Formazan colour is commonly taken as a measure of viable cells.)

The subject of test [2] is HT-29. The experiment in a line: Antiproliferative activity against human HT-29 cells after 24 hrs by MTS assay. As to conditions: HT-29, 24 h. It counts as functional, cell-based. A digest of the protocol: as §1
Test [3] in a line: Antiproliferative activity against at human Splenocytes after 24 hrs by MTS assay. To be noted: Splenocyte. It counts as cell-based. An outline of the steps:
as §1

Test [4] deals with HT-29. In words: Cytotoxicity against human HT-29 cells after 24 hrs by MTS assay. To be noted: HT-29, 24 h. It counts as functional, cell-based. A digest of the protocol: as §1
Test [5] concerns MDA-MB-231. The experiment in a line: Antiproliferative activity against human MDA-MB-231 cells after 24 hrs by MTS assay. It counts as functional, cell-based. As to conditions: MDA-MB-231, 24 h. An outline of the steps:
as §1

Test [6] is described as follows: Cytotoxicity against human Splenocytes after 24 hrs by MTS assay. The test is classed as cell-based. As to conditions: Splenocyte. An outline of the steps: as §1

Molecule `CCOC(=O)Cn1c(=N)n(CC(=O)OCC)c2ccccc21` registered an IC50 with MDA-MB-231 [1] of 1.15 nM. Further, the EC50 was 2.37 nM in the test with HT-29 [2] and 14.3 nM in test [3].

`N=c1n(CCCc2ccccc2)c2ccccc2n1CCCc1ccccc1` yielded a half-inhibitory concentration (IC50) with HT-29 [4] of 9.26 nM. The EC50 with MDA-MB-231 [5] came to 1.39 nM; in test [3], 14.1 nM.

For `CCOC(=O)C(C)N1C2=NC(=O)C(C)N2c2ccccc21` (stereo not drawn), the EC50 in the test with HT-29 [2] amounted to 5.68 nM; in the test on MDA-MB-231 [5], 2.02 nM; in test [3] it was 0.542 nM.

With `N=c1n(CC(=O)NCCCN)c2ccccc2n1CC(=O)NCCCN`, the 50% inhibitory concentration (IC50) in the test with HT-29 [4] amounted to 0.56 nM; in the test with MDA-MB-231 [1], 0.123 nM. In test [3], it took 0.05 nM to reach a half-maximal effect (EC50).

In the test on MDA-MB-231 [1], `N=c1n(CC(=O)NCc2ccccc2)c2ccccc2n1CC(=O)NCc1ccccc1` came in with a concentration for half-maximal inhibition (IC50) of 1.65 nM. The half-maximal effective concentration (EC50) was 0.205 nM with HT-29 [2] and 7.74 nM in test [3].

In the case of `CN1CCN(C(=O)Cn2c(=N)n(CC(=O)N3CCN(C)CC3)c3ccccc32)CC1`, the half-maximal inhibitory concentration (IC50) turned out to be 0.013 nM with HT-29 [4] and 1.38 nM in test [6]. This molecule also had an EC50 with MDA-MB-231 [5] of 1.59 nM.

Turning to `N=c1n(CC(=O)N/N=C/c2ccc(F)cc2)c2ccccc2n1CC(=O)N/N=C/c1ccc(F)cc1`, the figures for the EC50 (in the test on HT-29 [2]; in test [3]) were 4.3 nM and 16.9 nM, respectively.

`N=c1n(CC(=O)N/N=C/c2cccc(F)c2)c2ccccc2n1CC(=O)N/N=C/c1cccc(F)c1`: the results for the concentration giving a half-maximal response (EC50) (in the test with HT-29 [2]; in the test with MDA-MB-231 [5]; in test [3]) were 3.51 nM, 0.002 nM and 11 nM, respectively.

The term IC50 denotes the concentration at which inhibition is half-maximal. A higher IC50 goes with lower potency. As a reminder, the EC50 is the concentration at which the effect is half-maximal. High values mean a need for much substance, low ones an effect from little substance.
